Experimental findings from ChEMBL document CHEMBL1121581, “4-Piperazinyl-10H-thieno[2,3-b][1,5]benzodiazepines as potential neuroleptics” (J Med Chem, 1980) are described below.

The subject of one data set is Mus musculus. Nature of the data set: Hypothermia in mice after peroral administration. The data set is classed as functional.
The nature of data set [1]: Lethal dose in mice after perorla administration. The data set is classed as toxicity, organism-based. The note with it: mouse, in vivo, po.
The test system of data set [2] is Rattus norvegicus. The experiment in a line: Compound was assessed for its ability to produce catalepsy in rats; Dose administered perorally is 50 mg/kg; Group score is 8-15. The data set is classed as functional. The settings on record: route oral. Put shortly: (§1)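 Groups of eight Lilly Wistar rats (180–190 g) were dosed orally, then checked at 0.5, 1, 1.5, 2, 3, 4 and 5 h. Front paws were placed on a 1.5-cm rod 7 cm above the table, and hold time was recorded up to 20 min. Each rat was scored 0–5 and its maximum scores were summed per group (maximum 40), then graded 0–4.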

Data set [3] relates to Rattus norvegicus. The experiment in a line: Compound was assessed for its ability to block a conditioned avoidance response; Dose administered perorally is 20 mg/kg; no significant effect (0-25%block). The data set is classed as functional. The settings on record: route oral. The procedure, abridged:
(§2)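 Lilly Wistar rats (120–130 g) trained in a shuttle box to cross on a 5-s buzzer, with mild shock if no response within 1 s of buzzer end. Only rats with a high conditioned response were used. Groups of five were dosed orally 1 h 50 min before the session, then habituated 10 min and tested 20 min. Shocks were scored as % of stimuli and graded 0–5.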

Data set [4] concerns Rattus norvegicus. Nature of the data set: Compound was assessed for its ability to block a conditioned avoidance response; Dose administered perorally is 10 mg/kg; 26-30%block. In kind it is functional. The settings on record: route oral. The procedure, abridged: as §2
Data set [5] relates to Rattus norvegicus. The experiment in a line: Compound was assessed for its ability to produce catalepsy in rats; Dose administered perorally is 10 mg/kg; Group score is 4-7. The data set is classed as functional. The settings on record: route oral. The procedure, abridged:
as §1

The test system of data set [6] is Rattus norvegicus. Nature of the data set: Compound was assessed for its ability to produce catalepsy in rats; Dose administered perorally is 80; Group score is 8-15. The data set is classed as functional.
The test system of data set [7] is Rattus norvegicus. The experiment in a line: Compound was assessed for its ability to block a conditioned avoidance response; Dose administered perorally is 30 mg/kg; 51-75%block. In kind it is functional. The settings on record: route oral. Put shortly:
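Trained Lilly Wistar rats (120–130 g) in a shuttle box, 5-s buzzer with mild shock if no response within 1 s of buzzer end. Only high-responders used; groups of five dosed orally 1 h 50 min before test, 10-min habituation, then 20-min session. Block = shocks as % of stimuli presented, scored 0–5 (3 = 51–75% block).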

In data set [8] the test system is Rattus norvegicus. The experiment in a line: Compound was assessed for its ability to block a conditioned avoidance response; Dose administered intraperitoneally is 40 mg/kg; no significant effect (0-25%block). The data set is classed as functional. The note with it: route intraperitoneal. Put shortly: (§3)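 Shuttle-box conditioned avoidance in Lilly Wistar rats (120–130 g) pretrained to a 5-s buzzer with mild shock after a 1-s failure to respond. Groups of five had 10-min habituation and a 20-min test. Block was taken as shocks received as % of buzzer presentations and graded 0–5. Maximum dose was half the rotarod-disruption ED₅₀.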

For data set [9], the system named is Rattus norvegicus. The experiment in a line: Compound was assessed for its ability to block a conditioned avoidance response; Dose administered perorally is 10 mg/kg; 31-50%block. In kind it is functional. The note with it: route oral. The procedure, abridged:
as §2

Data set [10] deals with Rattus norvegicus. Nature of the data set: Compound was assessed for its ability to produce catalepsy in rats; Dose administered perorally is 16 mg/kg; Group score is 4-7. The data set is classed as functional. The note with it: route oral. Put shortly: as §1
Data set [11] relates to Rattus norvegicus. Nature of the data set: Compound was assessed for its ability to block a conditioned avoidance response; Dose administered perorally is 12.5 mg/kg; 76-99%block. In kind it is functional. The settings on record: route oral. Put shortly:
as §2

For data set [12], the system named is Rattus norvegicus. The experiment in a line: Compound was assessed for its ability to block a conditioned avoidance response; Dose administered perorally is 10 mg/kg; 76-99%block. In kind it is functional. The note with it: route oral. The procedure, abridged: as §2
The test system of data set [13] is Rattus norvegicus. Nature of the data set: Compound was assessed for its ability to produce catalepsy in rats; Dose administered perorally is 10 mg/kg; Group score is 8-15. In kind it is functional. The note with it: route oral. Put shortly: as §1
The test system of data set [14] is Rattus norvegicus. The experiment in a line: Compound was assessed for its ability to produce catalepsy in rats; Dose administered perorally is 12 mg/kg; Group score is 8-15. The data set is classed as functional. The settings on record: route oral. The procedure, abridged:
as §1

The subject of data set [15] is Rattus norvegicus. Nature of the data set: Compound was assessed for its ability to block a conditioned avoidance response; Dose administered perorally is 6 mg/kg; 51-75%block. The note with it: route oral. The data set is classed as functional. Put shortly: as §2
In data set [16] the test system is Rattus norvegicus. Nature of the data set: Compound was assessed for its ability to produce catalepsy in rats; Dose administered perorally is 12.5 mg/kg; Group score is 8-15. The data set is classed as functional. The note with it: route oral. Put shortly: as §1
The test system of data set [17] is Rattus norvegicus. The experiment in a line: Compound was assessed for its ability to block a conditioned avoidance response; Dose administered perorally is 30 mg/kg; Complete block of conditioned & unconditioned response. The data set is classed as functional. The note with it: route oral. The procedure, abridged: as §2
For data set [18], the system named is Rattus norvegicus. The experiment in a line: Compound was assessed for its ability to block a conditioned avoidance response; Dose administered intraperitoneally is 50 mg/kg; 31-50%block. In kind it is functional. The settings on record: route intraperitoneal. Put shortly:
as §3

In data set [19] the test system is Rattus norvegicus. Nature of the data set: Compound was assessed for its ability to produce catalepsy in rats; Dose administered perorally is 25 mg/kg; Group score is 4-7. The settings on record: route oral. The data set is classed as functional. Put shortly:
as §1

In data set [20] the test system is Rattus norvegicus. The experiment in a line: Compound was assessed for its ability to block a conditioned avoidance response; Dose administered perorally is 50 mg/kg; 51-75%block. The data set is classed as functional. The note with it: route oral. The procedure, abridged:
as §2

Compound `CC(=O)c1cc2c(s1)Nc1ccc(F)cc1N=C2N1CCN(C)CC1` came in with an EDmin in the data set with Mus musculus of 12.5 mg/kg. Moreover, the LD50 in [1] stood at 200 mg/kg. Also, the Activity with Rattus norvegicus [2] is reported as 2; in the data set with Rattus norvegicus [3], 0.

`CN1CCN(C2=Nc3cc(F)ccc3Nc3sc(C(C)(C)C)cc32)CC1` showed an EDmin in the data set with Mus musculus of 12.5 mg/kg. This compound also came in with an LD50 in data set [1] of more than 400 mg/kg. Besides, the Activity in the data set on Rattus norvegicus [4] and in the data set with Rattus norvegicus [5] was 1 in each case.

As to `CN1CCN(C2=Nc3cc(Cl)ccc3Nc3ccccc32)CC1` [CLOZAPINE], in the data set on Mus musculus, the EDmin is 50 mg/kg. In addition, the Activity in the data set on Rattus norvegicus [6] worked out at 2; in the data set with Rattus norvegicus [7], 3.

In the data set on Mus musculus, `CCc1cc2c(s1)Nc1ccc(F)cc1N=C2NCCCO` came in with an EDmin of more than 200 mg/kg. Further, the LD50 in data set [1] was 400 mg/kg. The Activity in the data set with Rattus norvegicus [8] is recorded as 0.

With `CCc1cc2c(s1)Nc1ccccc1N=C2N1CCN(C)CC1`, the EDmin in the data set with Mus musculus was determined as 25 mg/kg. In data set [1], this compound showed an LD50 of 150 mg/kg. The Activity stood at 2 with Rattus norvegicus [9] and 1 with Rattus norvegicus [10].

`CCc1cc2c(s1)Nc1ccc(F)cc1N=C2N1CC[N+](C)([O-])CC1`: in the data set on Mus musculus, the EDmin amounted to 25 mg/kg. Also, the LD50 in data set [1] worked out at 200 mg/kg. Further, the Activity in the data set on Rattus norvegicus [11] was found to be 4; in the data set with Rattus norvegicus [5], 1.

`CC(C)c1cc2c(s1)Nc1ccc(F)cc1N=C2N1CCN(C)CC1` showed an EDmin in the data set with Mus musculus of 6.25 mg/kg. In data set [1], this compound showed an LD50 of 50 mg/kg. The results for the Activity in the data set with Rattus norvegicus [12] and in the data set with Rattus norvegicus [13] were 4 and 2, respectively.

In the data set on Mus musculus, `CCc1cc2c(s1)Nc1ccc(F)cc1N=C2N1CCN(C)CC1` gave an EDmin of 6.25 mg/kg. Besides, in data set [1], the LD50 was more than 200 mg/kg. Also, the Activity in the data set on Rattus norvegicus [14] was 2; in the data set on Rattus norvegicus [15] it was 3.

`CCc1cc2c(s1)Nc1ccc(F)cc1N=C2N1CCN(CCCO)CC1`: the EDmin in the data set with Mus musculus was 25 mg/kg. Also, the LD50 in data set [1] was 400 mg/kg. The Activity in the data set on Rattus norvegicus [9] and in the data set with Rattus norvegicus [16] was 2 throughout.

`CN1CCN(C2=Nc3cc(F)ccc3Nc3sccc32)CC1` displayed an EDmin with Mus musculus of 25 mg/kg. The compound further returned an LD50 in data set [1] of more than 200 mg/kg. In the data set with Rattus norvegicus [17], this compound showed an Activity of 5.

With `CCc1cc2c(s1)Nc1ccc(F)cc1N=C2NCCCN1CCN(C)CC1`, the EDmin in the data set on Mus musculus came out at 200 mg/kg. Moreover, in [1], the LD50 is 400 mg/kg. Besides, the Activity with Rattus norvegicus [18] is on record as 2.

Turning to `CSc1ccc2c(c1)N(CCC1CCCCN1C)c1ccccc1S2` (centres undefined) [THIORIDAZINE], the EDmin in the data set on Mus musculus was 25 mg/kg. Further, the LD50 in [1] was 400 mg/kg. Further, the Activity with Rattus norvegicus [19] was found to be 1; with Rattus norvegicus [20], 3.

One may read the LD50 as the dose at which mortality reaches 50%. Higher therefore signals lower toxicity.
